Assay results reported in ChEMBL document CHEMBL1151937, “Synthesis and evaluation of an acyl-chain unsaturated analog of the Th2 biasing, immunostimulatory glycolipid, OCH” (Bioorg Med Chem Lett, 2009).
Active and inactive are the calls of the source. The rule behind the calls is not given here.

Legend:
Assay type in all cases: functional, cell-based
[1] = system: Splenocyte; assay: Stimulation of mouse splenocyte proliferation by [3H]thymidine after 48 hrs by incorporation assay
Outline: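 Mouse splenocytes exposed to lipid at varying concentrations; proliferation read out as tritiated thymidine incorporation. Values are means of duplicate wells.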

[2] = system: iNKT; assay: Stimulation of human iNKT cell proliferation
[3] = system: Splenocyte; assay: Stimulation of IL4 production in C57BL/6 mouse splenocytes after 48 hrs by ELISA
Outline: (§1)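 C57BL/6 mouse splenocytes cultured 48 h with lipid over a range of concentrations; IL-4 and IFNγ measured in culture supernatants by standard sandwich ELISA. Values are means of duplicate wells.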

[4] = system: Splenocyte; assay: Stimulation of IFN-gamma production in C57BL/6 mouse splenocytes after 48 hrs by ELISA; outline: as §1

| Compound | Activity [1] | Activity [2] | Activity [3] | Activity [4] |
| --- | --- | --- | --- | --- |
| CCCCC/C=C\C/C=C\CCCCCCCCCC(=O)N[C@@H](CO[C@H]1O[C@H](CO)[C@H](O)[C@H](O)[C@H]1O)[C@H](O)[C@H](O)CCCCCCCCCCCCCC | Active | Active | – | – |
| CCCCCCCCCCCCCCCCCCCC(=O)N[C@@H](CO[C@H]1O[C@H](CO)[C@H](O)[C@H](O)[C@H]1O)[C@H](O)CCCCCC | Active | inactive | inactive | inactive |
| CCCCCCCCCCCCCCCCCCCC(=O)N[C@@H](CO[C@H]1O[C@H](CO)[C@H](O)[C@H](O)[C@H]1O)[C@H](O)[C@H](O)CCCCC | Active | inactive | inactive | inactive |
| CCCCC/C=C\C/C=C\CCCCCCCCCC(=O)N[C@@H](CO[C@H]1O[C@H](CO)[C@H](O)[C@H](O)[C@H]1O)[C@H](O)CCCCCC | Active | inactive | Active | Active |
| CCCCCCCCCCCCCCCCCCCCCCCC(=O)N[C@@H](CO[C@H]1O[C@H](CO)[C@H](O)[C@H](O)[C@H]1O)[C@H](O)[C@H](O)CCCCC | Active | Active | – | – |
